RanGTP-Impb inh: disruptors of Ran-importin-beta complex formation – biochemical, FRET, CFP-Ran, YFP-importin-beta, homogeneous, primary screen | cell-free CFP-Ran/YFP-importin-beta FRET ratio | inhibition, % (test concentration not listed) | actives 1.1% (n = 300,000) | AID 2216;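 active means more than half of the replicate wells show a fall in the fluorescence ratio signal beyond about 16%, limit read from the data, passing the limit was not always enough; inconclusive means exactly half of the replicate wells pass the set limit; inactive means fewer than half of replicates pass the limit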;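 further: 0% = DMSO wells and 100% = Ran loaded with GDP instead of GTP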
Runt-SMMHC FRET: blocks binding of human RUNX1 Runt domain to CBFb-SMMHC | AID 1434 | actives 0.74% (n = 220,000) | Q01196+Q13951 | inhibition, % at 20 µM | Cerulean-Runt/Venus-CBFb-SMMHC FRET ratio 530/480, 1 h;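 active means mean inhibition across duplicate retests at 20 µM reaching about 50%, limit read from the data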;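 further: 0% = DMSO wells and 100% = wells with excess untagged CBFb-SMMHC; inhibitors lower the FRET ratio by blocking Runt binding to CBFb-SMMHC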
LANA-H2B inh: blocks KSHV LANA binding to histone H2A/H2B; actives 0.6% (n = 320,000); AID 2629; cell-free LANA-H2A/H2B peptide, fluorescence polarization; inhibition, % (concentration not given with the values); in the data active means inhibition mostly above about 10%, no sharp cut-off; inactive means mostly below about 6.7%
Runt-CBFb FRET: Runt domain-CBFb interaction inhibition | inhibition, % at 20 µM | Cerulean-Runt/Venus-CBFb FRET ratio 530/480, 1 h | Q01196+Q13951 | actives 0.46% (n = 220,000);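 active means inhibition over about 50% at 20 µM in the single-dose screen, limit read from the data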;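 further: 0% = DMSO wells and 100% = excess unlabeled CBFb competitor control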
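Reagent – Venus-CBFb binding partner, 100 nM · Assay system – Cerulean-tagged RUNX1 Runt domain (FRET donor) fusion protein · Input – 100 nM per protein · Incubation – two 1 h room-temperature incubations shielded from light · Measured by – FRET fluorescence · Medium – Tris buffer pH 7.5 with salts and BSA · Benchmarks – unlabeled CBFb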
CaV13 ICDI inh: Disruptors of the CACNA1D IQ motif to Ca2+-dependent inactivation inhibitor domain association, primary screening, Förster resonance energy transfer in intact living …; HEK cells, CFP/YFP FRET ICDI-IQ, plate reader, 10 min; percent FRET-ratio fall versus neutral wells; inhibition, % at 12.3 µM; actives 0.098% (n = 340,000); AID 743397;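 active means mean replicate inhibition of at least 30% and at least 1% of replicates passing that level; inconclusive means only one of the two criteria is met; inactive means neither criterion is met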;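 further: 0% = median of the neutral control wells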
HDAC3 inhib: inhibitors of human histone deacetylase 3; O15379; recombinant HDAC3, fluorogenic peptide/trypsin coupled, fluorescence; inhibition, % at 8.3 µM; actives 0.15% (n = 320,000); AID 2718; in the data active means inhibition above about 26%, passing the limit was not always enough; inconclusive means no clear call, values can overlap the other calls
Target sequence (O15379 whole entry, looked up): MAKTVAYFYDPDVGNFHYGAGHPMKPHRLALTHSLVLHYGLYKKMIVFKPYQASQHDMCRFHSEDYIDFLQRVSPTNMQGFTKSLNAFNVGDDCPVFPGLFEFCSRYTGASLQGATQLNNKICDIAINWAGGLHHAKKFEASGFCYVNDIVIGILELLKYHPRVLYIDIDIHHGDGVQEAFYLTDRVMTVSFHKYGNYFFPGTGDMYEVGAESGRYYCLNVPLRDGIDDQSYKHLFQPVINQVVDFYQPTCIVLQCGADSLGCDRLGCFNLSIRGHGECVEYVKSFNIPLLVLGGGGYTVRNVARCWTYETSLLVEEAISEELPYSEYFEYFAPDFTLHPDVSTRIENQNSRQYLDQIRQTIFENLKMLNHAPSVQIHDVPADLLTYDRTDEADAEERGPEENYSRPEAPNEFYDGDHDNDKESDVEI
Starred values were filed as active, the others as inactive; ? = inconclusive; . = no result given; + = active, no number; ! = not active in a repeat. This is a sample that favours compounds with a hit; in the whole collection about 1.9% have one here.

SMILES	RanGTP-Impb inh	Runt-SMMHC FRET	LANA-H2B inh	Runt-CBFb FRET	CaV13 ICDI inh	HDAC3 inhib
O=C(CSc1nnnn1-c1cccc2ccccc12)Nc1ccc(N2CCOCC2)c(Cl)c1	6	1	15*	-1	-9	4
Oc1ccccc1C=NNC(=S)NC1CC2C=CC1C2 (stereo not given)	.	.	.	.	-5	.
CCCc1nn(CCc2ccccn2)c(N)c1CC	10	4	1	0	-4	-3
O=C(CSc1nnc(C2CC2)n1C1CC1)c1cc(F)ccc1F	.	.	.	.	-6	.
COc1ccc(C#Cc2ccc3c(=O)c4ccccc4n(C)c3c2)cc1	88*	.	4	.	.	0
Cc1oc2cc(O)ccc2c(=O)c1Oc1ccccc1	7	-3	1	-2	.	-37
Cc1cc(SCC(=O)N2CCN(C(=O)c3ccco3)CC2)c(C)cc1Br	.	.	45*	.	-2	1
Cc1ccc(C2C3CSCC=C3C(C#N)=C(N)C2(C#N)C#N)cc1 (stereo not given)	16*	-23	-3	-5	-9	-4
CCCCC(=O)Nc1cccc(NC(=O)c2ccc(Br)o2)c1	38*	0	1	0	-9	-2
COC(=O)C(Cc1ccccc1)NC(=O)CCC(=O)NC(C)CCc1ccccc1 (stereo not given)	4	.	14*	.	-5	-6
CCn1c(/C=C/c2c(C)[nH]c3ccccc23)nc2ccccc2c1=O	-26	59*	.	19	-5	.
CC1Cc2cc(S(=O)(=O)N3CCC(C(N)=O)CC3)ccc2N1C(=O)C1CC1 (stereo not given)	18*	.	1	.	-2	-3
C/C(=N\N=C1/NC(=O)C(C)S1)c1ccc([N+](=O)[O-])cc1 (stereo not given)	2	-2	16*	-3	-16	-1
CNc1nnc(SCC(=O)N2c3ccccc3NC(=O)CC2C)s1 (stereo not given)	.	.	+	.	-3	-2
Cc1c(C)n(CCO)c2ncnc(Nc3ccc(F)cc3)c12	-4	.	4	.	-3	-1
CC(=O)NC(Cc1ccc(F)c(F)c1)C(=O)NC1CCN(C(=O)c2ccc(Cl)cc2)CC1 (stereo not given)	2	.	-4	.	-4	-1
O=C(COc1ccccc1)Nc1ccc(N2CCCCC2)cc1	4	.	2	.	-6	1
Nc1c(C(=O)NCc2ccco2)nnn1CC(=O)Nc1ccccc1	-5	-7	1	0	-4	0
COc1ccc(CNC(=O)CN2C(=O)c3ccc([N+](=O)[O-])cc3C2=O)cc1	-2	.	23*	.	-4	3
Cc1cccc(-n2ccc(=O)c(C(=O)O)n2)c1	-5	.	-3	.	-19	-4
COc1ccc(N2CC(C(=O)Nc3nnc(SCC(=O)NCC4CCCO4)s3)CC2=O)cc1 (stereo not given)	5	.	34*	.	-8	-5
O=C(CN1CCCCC1)NCCNc1ccc(C(F)(F)F)cc1[N+](=O)[O-]	-5	3	-3	-6	-6	0
COc1cc(C2NC(=O)NC(C)=C2C(=O)OCc2ccc(C)cc2)cc(OC)c1O (stereo not given)	66*	2	2	-3	-3	0
CCN1CCN(S(=O)(=O)c2ccc(C(C)(C)C)cc2)CC1	-5	.	13*	.	7	-4
Cc1[nH]c(-c2ccco2)nc1C(=O)O	-3	12	15*	8	-8	-1
SMILES	RanGTP-Impb inh	Runt-SMMHC FRET	LANA-H2B inh	Runt-CBFb FRET	CaV13 ICDI inh	HDAC3 inhib
CCC(C)NC(=O)C(=O)NC1CCCC1 (stereo not given)	2	1	.	0	3	.
CCN(CC)S(=O)(=O)c1cccc(C(=O)/C=C2/N(C)c3ccccc3C2(C)C)c1	27*	12	0	9	-48	12
Cc1c(OCC(=O)OC(C)C)ccc2c3c(c(=O)oc12)CCC3	-3	0	-6	-5	.	-2
CC1/C(=N/O)C(CN(C)C)C2CC1C2(C)C (stereo not given)	-3	-3	0	-1	-7	6
CCOc1ccc2c(c1)C(N(CCN1CCOCC1)C(=S)Nc1ccccc1OC)CC(C)(C)O2 (stereo not given)	3	1	-1	-5	-1	2
CCCNC(=O)C12CCC(C)(C(=O)O1)C2(C)C (stereo not given)	-2	-1	6	-1	-4	13
O=c1cc(N2CCCCC2)[nH]c(=O)n1C1CCCCC1	12	-6	4	2	-6	0
COc1cc(C2C3=C(CC(C)(C)CC3=O)N(C)C3=C2C(=O)CC(C)(C)C3)cc(Br)c1O	?	.	-3	.	35*	-2
COCOc1cccc(CN2CCC2(C)C(=O)NCCNC(C)=O)c1 (stereo not given)	.	.	.	.	-7	.
O=C1NN(c2ccccc2)C(=O)/C1=C/c1ccc(-c2ccc(Cl)c(C(=O)O)c2)o1	5	8	.	7	-3	.
CC1CN(CC(=O)Nc2ccc([N+](=O)[O-])cc2Br)CC(C)O1 (stereo not given)	3	0	+	-1	-3	-2
COc1ccc(Cc2noc(-c3ccc(OC)c(OC)c3)n2)cc1OC	4	2	-2	-1	-9	0
O=C(Cc1ccc(Cl)c(Cl)c1)OCC(=O)c1ccc[nH]1	1	-2	-1	-2	-4	6
COc1ccc2c(c1)CCC1=C2NC(=S)NC1c1ccc(N(C)C)cc1 (stereo not given)	-2	-12	-6	-4	-3	9
COc1ccccc1NC(=S)N1CCN(C(=O)c2ccco2)CC1	-2	-2	16*	-6	-3	-5
CCOC(=O)c1cc2c(ccn2C)n1CC(=O)N1CCCC(C)C1 (stereo not given)	24*	-15	4	23	.	0
O=C(CN1CCN(S(=O)(=O)N2CCCCC2)CC1)Nc1ccc(Cl)c(Cl)c1	-4	.	45*	.	-18	10
CSCCC1(C(=O)O)NC(c2ccccc2O)C2C(=O)N(C(C)C)C(=O)C21 (stereo not given)	0	-2	4	-1	39*	-1
O=C(O)CP(=O)(O)O	-1	3	7.2*	-1	-5	-11
Cc1ccc2c(c1)N(C(C)C(=O)NCc1ccccn1)C(=O)CO2 (stereo not given)	-2	0	1	2	-8	1
COC(=O)Cc1cc(=O)oc2cc(O)ccc12	69*	92*	2	80*	26	-252
COc1cccc(/C(O)=C/c2nc3ccc(C(=O)NCCc4ccc(Cl)cc4)cc3[nH]c2=O)c1	32*	10	.	-11	-4	.
Nc1nc(N)c(N=Nc2ccc(SCC(=O)O)cc2)c(=O)[nH]1	44*	2	7	12	-4	2

High-throughput results as filed in PubChem BioAssay.
